From ChEMBL document CHEMBL4028900, “Design of Novel 3-Pyrimidinylazaindole CDK2/9 Inhibitors with Potent In Vitro and In Vivo Antitumor Efficacy in a Triple-Negative Breast Cancer Model” (J Med Chem, 2017)
≈ marks a conversion by molar mass, not a printed value.

Legend:
[1] = test system: SH-SY5Y; test: Antiproliferative activity against human SH-SY5Y cells after 24 hrs by MTT assay; format: functional, cell-based
[2] = Thermodynamic equilibrium solubility of the compound in SIF
[3] = Thermodynamic equilibrium solubility of the compound in water
[4] = Thermodynamic equilibrium solubility of the compound in PBS
[5] = Thermodynamic equilibrium solubility of the compound in SGF
[6] = test system: HCT-116; test: Antiproliferative activity against human HCT116 cells after 72 hrs by SRB assay; conditions: HCT-116, 72 h
[7] = test system: MCF7; test: Antiproliferative activity against human MCF7 cells
[8] = test system: 4T1; test: Antiproliferative activity against mouse 4T1 cells after 24 hrs by MTT assay; conditions: 4T1, 24 h
[9] = Initial concentration in BALB/c mouse at 2.5 mg/kg, iv by LC/MS-MS analysis; format: ADME, organism-based; conditions: in vivo
[10] = Plasma concentration in BALB/c mouse at 2.5 mg/kg, iv at […] by LC/MS-MS analysis; format: ADME, organism-based
[11] = Plasma concentration in BALB/c mouse at 2.5 mg/kg, iv at 1 hr by LC/MS-MS analysis; format: ADME, organism-based
[12] = Plasma concentration in BALB/c mouse at 2.5 mg/kg, iv at 2 hrs by LC/MS-MS analysis; format: ADME, organism-based
[13] = target: CDK9/cyclin T1 (Homo sapiens, UniProt P50750); format: protein-complex assay
Chain of CDK9/cyclin T1 (O60563 whole entry): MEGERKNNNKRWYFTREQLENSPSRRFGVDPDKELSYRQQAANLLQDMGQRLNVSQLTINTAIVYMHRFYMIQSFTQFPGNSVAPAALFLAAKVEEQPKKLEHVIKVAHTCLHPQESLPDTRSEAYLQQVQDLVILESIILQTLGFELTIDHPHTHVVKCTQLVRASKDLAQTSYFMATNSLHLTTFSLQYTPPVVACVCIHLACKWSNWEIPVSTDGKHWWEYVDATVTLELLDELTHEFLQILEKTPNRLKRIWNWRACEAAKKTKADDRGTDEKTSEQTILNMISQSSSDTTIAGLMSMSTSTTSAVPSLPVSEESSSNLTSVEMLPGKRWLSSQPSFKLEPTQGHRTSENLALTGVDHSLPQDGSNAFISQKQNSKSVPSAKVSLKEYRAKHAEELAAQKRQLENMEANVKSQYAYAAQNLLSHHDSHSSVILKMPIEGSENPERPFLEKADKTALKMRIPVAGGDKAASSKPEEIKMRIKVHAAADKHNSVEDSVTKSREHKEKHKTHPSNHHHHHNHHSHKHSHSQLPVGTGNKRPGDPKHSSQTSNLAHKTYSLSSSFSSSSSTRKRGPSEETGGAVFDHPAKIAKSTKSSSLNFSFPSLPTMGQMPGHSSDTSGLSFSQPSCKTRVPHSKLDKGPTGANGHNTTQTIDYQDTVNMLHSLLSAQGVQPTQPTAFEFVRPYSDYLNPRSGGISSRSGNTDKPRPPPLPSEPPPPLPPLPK
Chain of CDK9/cyclin T1 (P50750 whole entry): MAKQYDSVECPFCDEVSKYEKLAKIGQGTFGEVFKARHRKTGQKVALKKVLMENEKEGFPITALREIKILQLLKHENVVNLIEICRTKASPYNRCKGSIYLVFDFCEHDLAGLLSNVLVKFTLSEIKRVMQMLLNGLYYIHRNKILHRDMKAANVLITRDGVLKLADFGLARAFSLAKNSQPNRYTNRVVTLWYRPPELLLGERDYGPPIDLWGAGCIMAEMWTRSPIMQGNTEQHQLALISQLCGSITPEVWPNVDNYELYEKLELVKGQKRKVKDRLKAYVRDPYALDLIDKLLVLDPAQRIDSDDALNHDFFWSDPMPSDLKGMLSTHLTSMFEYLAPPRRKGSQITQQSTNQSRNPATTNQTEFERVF

[14] = Plasma concentration in BALB/c mouse at 2.5 mg/kg, iv at 4 hrs by LC/MS-MS analysis; format: ADME, organism-based
[15] = Plasma concentration in BALB/c mouse at 2.5 mg/kg, iv at 0.25 hrs by LC/MS-MS analysis; format: ADME, organism-based
[16] = test system: MDA-MB-468; test: Antiproliferative activity against human MDA-MB-468 cells
[17] = test system: MDA-MB-231; test: Antiproliferative activity against human MDA-MB-231 cells
[18] = test system: T47D; test: Antiproliferative activity against human T47D cells after 72 hrs by SRB assay
[19] = Antiproliferative activity against HEK cells; conditions: Homo sapiens, HEK293
[20] = Volume of distribution in BALB/c mouse at 2.5 mg/kg, iv by LC/MS-MS analysis; format: ADME, organism-based; conditions: in vivo
[21] = Clearance in BALB/c mouse at 2.5 mg/kg, iv by LC/MS-MS analysis; format: ADME, organism-based; conditions: in vivo
[22] = Half life in BALB/c mouse at 2.5 mg/kg, iv by LC/MS-MS analysis; format: ADME, organism-based; conditions: in vivo
[23] = AUC (0 to infinity) in BALB/c mouse at 2.5 mg/kg, iv by LC/MS-MS analysis; format: ADME, organism-based; parameters: dose 2.5 mg/kg, time infinity, route intravenous; conditions: in vivo
[24] = test system: BT-549; test: Antiproliferative activity against human BT549 cells
[25] = AUC (0 to t) in BALB/c mouse at 2.5 mg/kg, iv by LC/MS-MS analysis; format: ADME, organism-based; conditions: in vivo
[26] = Plasma concentration in BALB/c mouse at 2.5 mg/kg, iv at 0.5 hrs by LC/MS-MS analysis; format: ADME, organism-based
[27] = test system: Mus musculus; test: Toxicity in Swiss mouse allografted with Swiss mouse EAC cells assessed as body weight at 22 mg/kg, ip administered for 9 days measured on day 9 post last dose (reference value: 27.9 g); format: organism-based; conditions: in vivo, 216 h
[28] = test system: Mus musculus; test: Toxicity in Swiss mouse allografted with Swiss mouse EAC cells assessed as body weight at 22 mg/kg, ip administered for 5 days measured on day 5 post last dose (reference value: 27.1 g); format: organism-based; conditions: in vivo, 120 h
[29] = test system: Ehrlich; test: Antitumor activity against Swiss mouse EAC cells allografted in Swiss mouse assessed as tumor growth inhibition at 22 mg/kg, ip administered for 13 days measured on day 13 post last dose relative to control; format: functional; conditions: 312 h, read-out: TGI
[30] = test system: Mus musculus; test: Toxicity in Swiss mouse allografted with Swiss mouse EAC cells assessed as mortality at 22 mg/kg, ip administered for 9 to 13 days; format: organism-based; conditions: in vivo
[31] = test system: Mus musculus; test: Toxicity in Swiss mouse allografted with Swiss mouse EAC cells assessed as body weight at 22 mg/kg, ip administered for 13 days measured on day 13 post last dose (reference value: 28.7 g); format: organism-based; conditions: in vivo, 312 h
[32] = test system: Mus musculus; test: Toxicity in Swiss mouse allografted with Swiss mouse EAC cells assessed as body weight at 22 mg/kg, ip measured on day 1 (reference value: 26.2 g); format: organism-based; conditions: in vivo
[33] = Plasma concentration in BALB/c mouse at 5 mg/kg, ip at 0.5 hrs by LC/MS-MS analysis; format: ADME, organism-based
[34] = test system: Mus musculus; test: Volume of distribution in BALB/c mouse at 5 mg/kg, ip by LC/MS-MS analysis; format: ADME, organism-based; conditions: in vivo
[35] = AUC (0 to t) in BALB/c mouse at 5 mg/kg, ip by LC/MS-MS analysis; format: ADME, organism-based; conditions: in vivo
[36] = Plasma concentration in BALB/c mouse at 5 mg/kg, ip at 4 hrs by LC/MS-MS analysis; format: ADME, organism-based
[37] = Plasma concentration in BALB/c mouse at 5 mg/kg, ip at 2 hrs by LC/MS-MS analysis; format: ADME, organism-based
[38] = test system: Mus musculus; test: Clearance in BALB/c mouse at 5 mg/kg, ip by LC/MS-MS analysis; format: ADME, organism-based; conditions: in vivo
[39] = test system: Mus musculus; test: Half life in BALB/c mouse at 5 mg/kg, ip by LC/MS-MS analysis; format: ADME, organism-based; conditions: in vivo
[40] = test system: 4T1; test: Antitumor activity against mouse 4T1 cells allografted in iv dosed Balb/C mouse assessed as tumor growth inhibition administered every 3 days for 21 days measured 2 times for every week during dosing; format: functional, organism-based
Method in brief: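 4T1 cells were grown in RPMI-1640 with 10% FBS, pyruvate and NEAA at 37 °C and 5% CO2. Female Balb/C mice received 1×10^6 cells into the second mammary fat pad. At about 100 mm3, mice were grouped five per group and dosed by tail vein in 200 µL (PBS diluent) every three days for 21 days. Tumor volume (L×B²/2, caliper) and body weight were taken twice weekly. The experiment was repeated twice.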

[41] = test system: Mus musculus; test: AUC (0 to infinity) in BALB/c mouse at 5 mg/kg, ip by LC/MS-MS analysis; format: ADME, organism-based; parameters: dose 5 mg/kg, route intraperitoneal, time infinity; conditions: in vivo
[42] = Plasma concentration in BALB/c mouse at 5 mg/kg, ip at 1 hr by LC/MS-MS analysis; format: ADME, organism-based
[43] = Plasma concentration in BALB/c mouse at 5 mg/kg, ip at 0.25 hrs by LC/MS-MS analysis; format: ADME, organism-based
[44] = target: CDK9/cyclin T1 (Homo sapiens) (UniProt O60563+P50750); conditions: at 500 nM
[45] = target: CDK2/Cyclin A2 (Homo sapiens, UniProt P24941); test: Inhibition of CDK2/cyclin A (unknown origin) using histone H1 as substrate after 30 mins in presence of [33P]-gamma-ATP; format: protein-complex assay
[46] = target: CDK2/Cyclin A2 (Homo sapiens) (UniProt P24941+P20248); conditions: at 500 nM

## Nc1nccc(-c2c[nH]c3ncc(-c4ccoc4)cc23)n1
[1]
  IC50: 900 nM
[2]
  solubility thermodynamic: 1 µg/mL (≈ 3.61 µM)
[3]
  solubility thermodynamic: 20 µg/mL (≈ 72.1 µM)
[4]
  solubility thermodynamic: 10 µg/mL (≈ 36.1 µM)
[5]
  solubility thermodynamic: 800 µg/mL (≈ 2890 µM)
[6]
  IC50: 700 nM

## Nc1nccc(-c2c[nH]c3ncccc23)n1 [MERIOLIN 1]
[7]
  IC50: 6 µM
[8]
  IC50: 2500 nM
[2]
  solubility thermodynamic: 87.7 µg/mL (≈ 415 µM)
[9]
  C0: 230 ng/mL
[10]
  concentration at […]: 167 ng/mL
[11]
  concentration at 1 h: 4.5 ng/mL
[12]
  concentration at 2 h: 1 ng/mL
[3]
  solubility thermodynamic: 95.8 µg/mL (≈ 454 µM)
[13]
  IC50: 30 nM
[14]
  concentration at 4 h: 0.8 ng/mL
[15]
  concentration at 0.25 h: 34.1 ng/mL
[16]
  IC50: 13 µM
[17]
  IC50: 6 µM
[4]
  solubility thermodynamic: 89 µg/mL (≈ 421 µM)
[5]
  solubility thermodynamic: 352 µg/mL (≈ 1670 µM)
[18]
  IC50: 8 µM
[19]
  IC50: 36 µM
[20]
  Vd: 36.5 L/kg
[21]
  clearance: 897 mL/min/kg
[22]
  half-life: 28.2 min
[6]
  IC50: 1800 nM
[23]
  AUC(0-inf): 46.9 ng·h/mL
[24]
  IC50: 7 µM
[25]
  AUC(0-t): 46.2 ng·h/mL
[26]
  concentration at 0.5 h: 12.6 ng/mL

## O=c1[nH]cc(F)c(=O)[nH]1 [FLUOROURACIL]
[27]
  Activity: 24.57 g
[28]
  Activity: 25 g
[29]
  inhibition in vivo at 22 mg/kg: 50.4%
[30]
  Activity: Non-Toxic
[31]
  Activity: 24.85 g
[32]
  Activity: 26 g

## Nc1nccc(-c2c[nH]c3ncc(-c4ccc(F)cc4)cc23)n1
[33]
  concentration at 0.5 h: 73 ng/mL
[34]
  Vd: 63.6 L/kg
[9]
  C0: 1470 ng/mL
[35]
  AUC(0-t): 244 ng·h/mL
[10]
  concentration at […]: 797 ng/mL
[36]
  concentration at 4 h: 40.7 ng/mL
[37]
  concentration at 2 h: 59.1 ng/mL
[11]
  concentration at 1 h: 132 ng/mL
[12]
  concentration at 2 h: 99.6 ng/mL
[38]
  CL: 0.9 L/h/kg
[39]
  t1/2: 4.4 h
[40]
  TGI: Dose-dependent effect
[15]
  concentration at 0.25 h: 311 ng/mL
[41]
  AUC: 504.3 ng·h/mL
[42]
  concentration at 1 h: 61.6 ng/mL
[20]
  Vd: 11.3 L/kg
[21]
  clearance: 51.7 mL/min/kg
[22]
  half-life: 150 min
[23]
  AUC(0-inf): 795 ng·h/mL
[43]
  concentration at 0.25 h: 162 ng/mL
[25]
  AUC(0-t): 437 ng·h/mL
[26]
  concentration at 0.5 h: 168 ng/mL

## Nc1nccc(-c2c[nH]c3ncc(-c4ccc(Cl)cc4)cc23)n1
[1]
  IC50: 900 nM
[2]
  solubility thermodynamic: 113 µg/mL (≈ 352 µM)
[3]
  solubility thermodynamic: 57.4 µg/mL (≈ 178 µM)
[4]
  solubility thermodynamic: 120 µg/mL (≈ 373 µM)
[5]
  solubility thermodynamic: 74.4 µg/mL (≈ 231 µM)
[6]
  IC50: 500 nM

## Nc1nccc(-c2c[nH]c3ncc(-c4cccnc4)cc23)n1
[1]
  IC50: 1000 nM
[2]
  solubility thermodynamic: 1 µg/mL (≈ 3.47 µM)
[3]
  solubility thermodynamic: 80 µg/mL (≈ 277 µM)
[4]
  solubility thermodynamic: 200 µg/mL (≈ 694 µM)
[5]
  solubility thermodynamic: 800 µg/mL (≈ 2770 µM)
[6]
  IC50: 700 nM

## c1ccc(CCNc2nccc(-c3c[nH]c4ncccc34)n2)cc1
[44]
  inhibition: 92.4%
[2]
  solubility thermodynamic: > 5 µg/mL
[3]
  solubility thermodynamic: < 5 µg/mL
[45]
  IC50: 10 nM
[46]
  inhibition: 92.5%
[13]
  IC50: 20 nM
[4]
  solubility thermodynamic: < 5 µg/mL
[5]
  solubility thermodynamic: 1500 µg/mL (≈ 4760 µM)
[6]
  IC50: 560 nM
